Test results: ChEMBL document CHEMBL1240465, “Prenylflavonoids and prenyl/alkyl-phloroacetophenones: synthesis and antitumour biological evaluation” (Eur J Med Chem, 2010)

Assays:
Format in all cases: functional, cell-based
HeLa = assay: Cytotoxicity against human HeLa cells after 72 hrs by XTT assay
Method in brief: (§1)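 Cells grown in DMEM (A549, HT-29, HeLa) or RPMI1640 (HL-60), both with 10% heat-inactivated fetal bovine serum, were exposed to compound across a concentration range for 72 h at 37 °C in humidified air/CO₂ (19/1), then read by XTT. Measurements were in triplicate. IC50 is the concentration giving 50% proliferation inhibition versus untreated controls, reported as mean ± S.D. of three independent determinations.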

HT-29 = assay: Cytotoxicity against human HT-29 cells after 72 hrs by XTT assay; conditions: HT-29, 72 h
Method in brief: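 Cells grown in DMEM (A549, HT-29, HeLa) or RPMI1640 (HL-60), both with 10% heat-inactivated fetal bovine serum, were exposed to compound across a concentration range for 72 h at 37 °C in humidified air/CO₂ (19/1), then read by XTT. Measurements were in triplicate.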

HL-60 = assay: Cytotoxicity against human HL60 cells after 72 hrs by XTT assay; conditions: HL-60, 72 h; method in brief: as §1
A549 = assay: Cytotoxicity against human A549 cells after 72 hrs by XTT assay; conditions: A549, 72 h; method in brief: as §1

SMILES	IC50 (HeLa)	IC50 (HT-29)	IC50 (HL-60)	IC50 (A549)
CCCCCCCC/C=C\CCCCCCCCOc1cc(O)c(C(C)=O)c(OCCCCCCCC/C=C\CCCCCCCC)c1	> 100 µM	> 100 µM	> 100 µM	> 100 µM
CC(=O)c1c(O)cc(OCC=C(C)C)cc1O	30 µM	31 µM	32 µM	> 100 µM
CC(=O)c1c(O)cc(O)cc1OC/C=C(\C)CC/C=C(\C)CCC=C(C)C	31 µM	29 µM	31 µM	32 µM
O=c1c(O)c(-c2ccc(O)cc2)oc2cc(O)cc(O)c12 [KAEMPFEROL]	> 100 µM	> 100 µM		> 100 µM
C=C1CC[C@H]2C(C)(C)CCC[C@]2(C)[C@H]1CC/C(C)=C/COc1cc(O)c2c(=O)c(O)c(-c3ccc(OC)cc3)oc2c1	> 100 µM	> 100 µM		> 100 µM
CC(=O)c1c(O)cc(O)c(C/C=C(\C)CC/C=C(\C)CCC=C(C)C)c1O	13 µM	18 µM	14 µM	22 µM
CC(=O)c1c(OC/C=C(\C)CC/C=C(\C)CCC=C(C)C)cc(O)c(C/C=C(\C)CC/C=C(\C)CCC=C(C)C)c1O	> 100 µM	> 100 µM	32 µM	> 100 µM
COc1ccc(-c2oc3cc(OC)cc(O)c3c(=O)c2OC)cc1	28 µM	26 µM		30 µM
CC(=O)c1c(O)c(CC=C(C)C)c(O)c(CC=C(C)C)c1O	> 100 µM	> 100 µM	> 100 µM	> 100 µM
CCCCCCCC/C=C\CCCCCCCCOc1cc(O)c(C(C)=O)c(O)c1	31 µM	31 µM	32 µM	31 µM
C=C1CC[C@H]2C(C)(C)CCC[C@]2(C)[C@H]1CC/C(C)=C/COc1c(-c2ccc(OC)cc2)oc2cc(O)cc(O)c2c1=O	30 µM	32 µM		30 µM
COc1ccc(-c2oc3cc(O)cc(O)c3c(=O)c2O)cc1 [KAEMPFERIDE]	23 µM	32 µM		22 µM
CC(=O)c1ccc(C)cc1O	> 100 µM	> 100 µM	> 100 µM	> 100 µM
C=C1CC[C@H]2C(C)(C)CCC[C@]2(C)[C@H]1CC/C(C)=C/Cc1c(O)cc(O)c2c(=O)c(O)c(-c3ccc(O)cc3)oc12	30 µM	29 µM		32 µM
CCCCCCCCCCCCCCCCCCc1c(O)cc(O)c(C(C)=O)c1O	28 µM	26 µM	31 µM	32 µM
C=C1CC[C@H]2C(C)(C)CCC[C@]2(C)[C@H]1CC/C(C)=C/COc1cc(O)c2c(=O)c(OC/C=C(\C)CC[C@H]3C(=C)CC[C@H]4C(C)(C)CCC[C@]34C)c(-c3ccc(O)cc3)oc2c1	> 100 µM	> 100 µM		> 100 µM
COc1cccc2c1C(=O)c1c(O)c3c(c(O)c1C2=O)C[C@@](O)(C(=O)CO)C[C@@H]3O[C@H]1C[C@H](N)[C@H](O)[C@H](C)O1 [DOXORUBICIN]	0.29 µM			0.26 µM
C=C1CC[C@H]2C(C)(C)CCC[C@]2(C)[C@H]1CC/C(C)=C/COc1c(-c2ccc(O)cc2)oc2cc(O)cc(O)c2c1=O	27 µM	30 µM		26 µM
CC(=O)c1c(O)c2c(c3c1OC(C)(C)CC3)OC(C)(C)CC2	> 100 µM	32 µM	31 µM	> 100 µM
CC(=O)c1c(O)c(C/C=C(\C)CCC=C(C)C)c(O)c(C/C=C(\C)CCC=C(C)C)c1O	31 µM	20 µM	19 µM	32 µM
C=C1CC[C@H]2C(C)(C)CCC[C@]2(C)[C@H]1CC/C(C)=C/Cc1c(O)cc2oc(-c3ccc(O)cc3)c(O)c(=O)c2c1O [DENTICULAFLAVONOL]	> 100 µM	> 100 µM		> 100 µM
CC(=O)c1c(O)cc(O)c(CC=C(C)C)c1O	28 µM	30 µM	32 µM	29 µM
COc1ccc(-c2oc3cc(O)cc(O)c3c(=O)c2OC)cc1 [ERMANIN]	31 µM	32 µM		31 µM

SMILES	IC50 (HeLa)	IC50 (HT-29)	IC50 (HL-60)	IC50 (A549)
O=c1cc(-c2ccccc2)oc2cc(O)cc(O)c12 [CHRYSIN]	29 µM	> 100 µM		> 100 µM
CC(C)=CCC/C(C)=C/COc1cc2oc(-c3ccccc3)cc(=O)c2c(O)c1C/C=C(\C)CCC=C(C)C	30 µM	32 µM		32 µM
C=C1CC[C@H]2C(C)(C)CCC[C@]2(C)[C@H]1CC/C(C)=C/COc1cc(O)c2c(=O)c(O)c(-c3ccc(O)cc3)oc2c1	> 100 µM	> 100 µM		> 100 µM
CC(=O)c1c(O)cc2c(c1O)CCC(C)(C)O2	> 100 µM	> 100 µM	> 100 µM	> 100 µM
CC(C)=CCC/C(C)=C/COc1cc(O)c2c(=O)c(OC/C=C(\C)CCC=C(C)C)c(-c3ccc(O)cc3)oc2c1	> 100 µM	31 µM		> 100 µM
CCCCCCCCCCCCCCCCCCOc1cc(O)c(C(C)=O)c(O)c1	> 100 µM	> 100 µM	> 100 µM	> 100 µM
CC(=O)c1c(O)cc2c(c1O)CCC(C)(CC/C=C(\C)CCC=C(C)C)O2 (stereo unspecified)	30 µM	> 100 µM	31 µM	> 100 µM
COc1cc(O)c(C(C)=O)c(OC)c1 [XANTHOXYLIN]	> 100 µM	> 100 µM	> 100 µM	> 100 µM
CC(=O)c1c(O)cc(OC/C=C(\C)CC/C=C(\C)CCC=C(C)C)cc1O	29 µM	31 µM	32 µM	32 µM
CCCCCCCCCCCCCCCCCCOc1cc(O)cc(O)c1C(C)=O	> 100 µM	> 100 µM	> 100 µM	> 100 µM
CC(C)=CCC/C(C)=C/COc1c(-c2ccc(O)cc2)oc2cc(O)cc(O)c2c1=O	23 µM	25 µM		27 µM
C=C1CC[C@H]2C(C)(C)CCC[C@]2(C)[C@H]1CC/C(C)=C/Cc1c(O)cc(O)c2c(=O)c(O)c(-c3ccc(OC)cc3)oc12	> 100 µM	> 100 µM		> 100 µM
CCCCCCCC/C=C\CCCCCCCCOc1cc(O)cc(O)c1C(C)=O	31 µM	> 100 µM	32 µM	> 100 µM
CC(=O)c1c(O)cc(O)c2c1OC(C)(C)CC2	> 100 µM	> 100 µM	> 100 µM	> 100 µM
CCCCCCCC/C=C\CCCCCCCCc1c(O)cc(O)c(C(C)=O)c1O	> 100 µM	> 100 µM	> 100 µM	> 100 µM
C=C1CC[C@H]2C(C)(C)CCC[C@]2(C)[C@H]1CC/C(C)=C/COc1cc(O)c2c(=O)c(OC/C=C(\C)CC[C@H]3C(=C)CC[C@H]4C(C)(C)CCC[C@]34C)c(-c3ccc(OC)cc3)oc2c1	> 100 µM	> 100 µM		> 100 µM
CC(C)=CCC/C(C)=C/Cc1c(O)cc2oc(-c3ccccc3)cc(=O)c2c1O	32 µM	33 µM		32 µM
CC(C)=CCC/C(C)=C/COc1c(C/C=C(\C)CCC=C(C)C)c(O)c2c(=O)cc(-c3ccccc3)oc2c1C/C=C(\C)CCC=C(C)C	30 µM	32 µM		29 µM
CC(C)=CCC/C(C)=C/Cc1c(O)cc(O)c2c(=O)c(O)c(-c3ccc(O)cc3)oc12	30 µM	30 µM		26 µM
CC(C)=CCC/C(C)=C/Cc1c(O)cc2oc(-c3ccc(O)cc3)c(O)c(=O)c2c1O [MACARANGIN]	> 100 µM	> 100 µM		> 100 µM
CC(=O)c1c(O)cc(O)cc1OCC=C(C)C	> 100 µM	> 100 µM	> 100 µM	> 100 µM
CC(=O)c1c(O)cc(O)c(C/C=C(\C)CCC=C(C)C)c1O	21 µM	19 µM	19 µM	20 µM
CC(=O)c1c(O)cc(O)cc1O [2,4,6-TRIHYDROXYACETOPHENONE]	> 100 µM	> 100 µM	> 100 µM	> 100 µM
